Measured values from different studies.
Target: Protein kinase C theta type (PRKCQ, Homo sapiens, UniProt Q04759)

SMILES | test | setting | endpoint | result
Cc1nn(C)cc1-c1nc2c(N3CCN(Cc4ccc(Cl)cc4)CC3)c(Cl)cnc2[nH]1 | binding, competition with immobilised ligand | 1 µM | remaining binding | 100%
Nc1ncc(-c2nc(N3CCOCC3)nc(N3CCOCC3)n2)c(C(F)F)n1 | cell-free assay, competition with immobilised ligand | 10 µM | remaining binding | 37%
C#Cc1n[nH]c2c(-c3cn(C(C)c4ccccn4)c(=O)[nH]c3=O)cc(F)cc12 (stereo not shown) | enzyme activity, inhibitor | 1 µM | inhibition | 1.2%
CC(C)(C)c1cc(C=C(C#N)C#N)cc(Br)c1O | enzyme activity, inhibitor | 0.5 µM | remaining activity | 98%
Cn1cc(-c2cccc(N3CCc4c(sc5c4CC(C)(C)C5)C3=O)c2CO)cc(Nc2ccncn2)c1=O | enzyme activity, inhibitor | 1 µM | inhibition | -5%
Cn1cncc1[C@@](O)(COc1ccc(C#N)cc1-c1ccc(OC(F)(F)F)cc1)c1ccc(C#N)cc1 | cell-free assay, competition with immobilised ligand | 1 µM | remaining binding | 100%
O=c1[nH]c2ccccc2n1C1CCN(Cc2ccc(-c3[nH]c4cc5ncnc5cc4nc3-c3ccccc3)cc2)CC1 | cell-free assay | 0.5 µM | remaining signal | 96.4%
Cn1cc(-c2cc(F)cc(N3CCn4c(cc5c4CCCC5)C3=O)c2CO)cc(Nc2ccc(N3CCN(C4COC4)CC3)cn2)c1=O | enzyme activity, inhibitor | 0.1 µM | inhibition | 0%
N#CC1(c2ccccn2)CCN(Cc2cc(C(=O)O)c(=O)n3ccccc23)CC1 | cell-free assay, competition with immobilised ligand | 1 µM | remaining binding | 96%
COc1ncccc1-c1cnn2ccc(N3CCN(C(=O)OC(C)C)CC3)nc12 | binding, competition with immobilised ligand | 1 µM | remaining binding | 100%
